Reference: ChEMBL document CHEMBL3272207, “Structure-activity relationship in cinnamamides. 2. Synthesis and pharmacological evaluation of some (E)- and (Z)-N-alkyl-alpha, beta-dimethylcinnamamides substituted on the phenyl group” (J Med Chem, 1977)
Active and inactive are the calls of the source. No cut-off for these calls is given here.

Key:
Mus musculus [1] = assay: Behavioral toxicity in albino Icem-CET (SPF Caw) mouse assessed as reduction in locomotor activity at 25 to 800 mg/kg, po by Irwin's test; assay type: organism-based; set-up: dose 25-800 mg/kg, route oral; conditions: in vivo
Mus musculus [2] = assay: Anticonvulsant activity in albino Icem-CET (SPF Caw) mouse assessed as inhibition of pentylenetetrazole-induced maximal extensor seizures at 100 mg/kg, po administered 30 mins prior challenge; assay type: functional, organism-based; set-up: dose 100 mg/kg
Summary of the method: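 Single-dose screen at 100 mg/kg by gavage in 0.5% Methocel in fasted male Icem-CET (SPF Caw) mice, 17-22 g. Dosing was 30 min before pentylenetetrazole 130 mg/kg ip, and prevention of maximal extensor seizures was scored.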

Mus musculus [3] = assay: Behavioral toxicity in po dosed albino Icem-CET (SPF Caw) mouse assessed as tremors by Irwin's test; assay type: organism-based; conditions: in vivo
Mus musculus [4] = assay: Toxicity in po dosed albino Icem-CET (SPF Caw) mouse assessed as impairment of corneal reflexes by Irwin's test; assay type: organism-based, Cornea; conditions: in vivo
[5] = Behavioral toxicity in po dosed albino Icem-CET (SPF Caw) mouse measured up to 7 days by Irwin's test; assay type: organism-based; conditions: in vivo
Mus musculus [6] = assay: Toxicity in po dosed albino Icem-CET (SPF Caw) mouse assessed as impairment of pinna by Irwin's test; assay type: organism-based; conditions: in vivo
Mus musculus [7] = assay: Behavioral toxicity in albino Icem-CET (SPF Caw) mouse assessed as positional passivity at 25 to 800 mg/kg, po by Irwin's test; assay type: organism-based; set-up: dose 25-800 mg/kg, route oral; conditions: in vivo
Mus musculus [8] = assay: Toxicity in po dosed albino Icem-CET (SPF Caw) mouse assessed as clonic type convulsion by Irwin's test; assay type: organism-based; conditions: in vivo
Summary of the method: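 Irwin test in fasted (9 h) male Icem-CET (SPF Caw) mice, 17-22 g. Oral gavage of a 0.5% Methocel suspension at screening doses of 25-800 mg/kg. Clonic-type convulsions were scored as the minimum effective dose.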

C/C(C(=O)NC1CC1)=C(\C)c1ccc(F)cc1
Activity (Mus musculus [1]): Non-toxic
Activity (Mus musculus [2]): inactive
ED50 (Mus musculus [3]): 600 mg/kg
Activity (Mus musculus [4]): Toxic
LD50 at 168 h [5]: 450 mg/kg
Activity (Mus musculus [6]): Toxic
Activity (Mus musculus [7]): Non-toxic
MED (Mus musculus [8]): 800 mg/kg
